Assays:
[1] = system: Staphylococcus aureus; test: Growth inhibition of Staphylococcus aureus MRSA252; format: organism-based; conditions: in vitro
Outline: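 Compound alone was two-fold serially diluted in cation-adjusted Mueller-Hinton II broth containing 2.4% DMSO. Bacteria were inoculated at 5 × 10⁵ CFU mL⁻¹ and incubated at 36 °C for 16–20 h. The MIC was read in triplicate.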

[2] = system: Staphylococcus aureus; test: Potentiation of oxacillin-induced antibacterial activity against Staphylococcus aureus MRSA252 assessed as oxacillin MIC at 20 uM (reference value: 256 ug/ml); format: functional
[3] = system: Staphylococcus aureus; test: Potentiation of oxacillin-induced antibacterial activity against methicillin/oxacillin/tetracycline-resistant Staphylococcus aureus NRS100 assessed as oxacillin MIC at 20 uM; format: functional
Outline: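 Oxacillin MIC measured with the synthetic potentiator held at a fixed 20 μM. Two-fold serial dilution in cation-adjusted Mueller-Hinton II broth containing 2.4% DMSO. Inoculum 5 × 10⁵ CFU mL⁻¹, incubated at 36 °C for 16–20 h. Run in triplicate.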

[4] = system: Staphylococcus aureus; test: Potentiation of oxacillin-induced antibacterial activity against Staphylococcus aureus NRS386 assessed as oxacillin MIC at 20 uM; format: functional; conditions: USA700 NRS386
[5] = system: Staphylococcus aureus; test: Potentiation of oxacillin-induced antibacterial activity against Staphylococcus aureus NRS70 assessed as oxacillin MIC at 20 uM; format: functional
[6] = system: Staphylococcus aureus; test: Potentiation of oxacillin-induced antibacterial activity against Staphylococcus aureus MRSA252 assessed as fold reduction in oxacillin MIC at 20 uM relative to oxacillin alone; format: functional

Row | Structure (SMILES) | growth inhibition (GI) [1] | MIC [2] | MIC [3] | MIC [4] | MIC [5] | fold change (FC) [6]
1 | CCN(Cc1ccccc1N(CCO)S(=O)(=O)c1ccc(C)cc1)C(=O)/C=C/c1ccc(C(F)(F)F)cc1 | Non-Toxic | ≥ 256 µg/mL |  |  |  | 
2 | CN(Cc1ccccc1N(CCO)S(=O)(=O)c1ccc2c(c1)OCCO2)C(=O)/C=C/c1ccc(C(F)(F)F)cc1 | Non-Toxic | 64 µg/mL |  |  |  | 
3 | Cc1ccc(S(=O)(=O)N(CCO)c2ccccc2CN(C)C(=O)/C=C/c2ccc(Cl)cc2)cc1 | Non-Toxic | 2 µg/mL | 2 µg/mL | 4 µg/mL | 8 µg/mL | 128
4 | Cc1ccc(S(=O)(=O)N(CCO)c2ccccc2CN(C(=O)/C=C/c2ccc(C(F)(F)F)cc2)C(C)C)cc1 | Non-Toxic | ≥ 256 µg/mL |  |  |  | 
5 | Cc1ccc(S(=O)(=O)N(CCO)c2ccccc2CN(C)C(=O)/C=C/c2ccc(Cl)c(Cl)c2)cc1 | Non-Toxic | 16 µg/mL |  |  |  | 
6 | CN(Cc1ccccc1N(CCO)S(=O)(=O)c1ccc(F)cc1)C(=O)/C=C/c1ccc(C(F)(F)F)cc1 | Non-Toxic | 2 µg/mL | 2 µg/mL | 8 µg/mL | 16 µg/mL | 128
7 | Cc1ccc(S(=O)(=O)N(CCO)c2ccccc2CN(C)C(=O)COc2ccc(Cl)cc2)cc1 | Non-Toxic | ≥ 256 µg/mL |  |  |  | 
8 | CN(Cc1ccccc1NS(=O)(=O)c1ccc(F)cc1)C(=O)/C=C/c1ccc(C(F)(F)F)cc1 | Non-Toxic | ≥ 256 µg/mL |  |  |  | 
9 | Cc1ccc(S(=O)(=O)N(CCO)c2ccccc2CN(C/C=C/c2ccc(Cl)cc2)CC(C)C)cc1 | Non-Toxic | 128 µg/mL |  |  |  | 
10 | CN(C/C=C/c1ccc(Cl)cc1)Cc1ccccc1N(CCO)S(=O)(=O)c1ccc(C(F)(F)F)cc1 | Non-Toxic | 64 µg/mL |  |  |  | 
11 | CCc1ccc(S(=O)(=O)N(CCO)c2ccccc2CN(C)C(=O)/C=C/c2ccc(C(F)(F)F)cc2)cc1 | Non-Toxic | 4 µg/mL | 16 µg/mL | 8 µg/mL | 16 µg/mL | 64
12 | Cc1ccc(S(=O)(=O)N(CCO)c2ccccc2CN(C(=O)/C=C/c2ccc(C(F)(F)F)cc2)C2CC2)cc1 | Non-Toxic | ≥ 256 µg/mL |  |  |  | 
13 | Cc1ccc(S(=O)(=O)N(CCO)c2ccccc2CN(C)C(=O)CCc2ccc(Cl)cc2)cc1 | Non-Toxic | ≥ 256 µg/mL |  |  |  | 
14 | CN(Cc1ccccc1N(CCO)S(=O)(=O)c1ccc([N+](=O)[O-])cc1)C(=O)/C=C/c1ccc(C(F)(F)F)cc1 | Non-Toxic | ≥ 256 µg/mL |  |  |  | 
15 | CN(Cc1ccccc1N(CCO)S(=O)(=O)c1ccsc1)C(=O)/C=C/c1ccc(Cl)cc1 | Non-Toxic | ≥ 256 µg/mL |  |  |  | 
16 | Cc1ccc(S(=O)(=O)N(CCO)c2cccc(CN(C)C(=O)/C=C/c3ccc(C(F)(F)F)cc3)c2)cc1 | Non-Toxic | ≥ 256 µg/mL |  |  |  | 
17 | Cc1ccc(S(=O)(=O)N(CCO)c2ccccc2C(=O)N(C)C/C=C/c2ccc(Cl)cc2)cc1 | Non-Toxic | ≥ 256 µg/mL |  |  |  | 
18 | CN(Cc1ccccc1N(CCO)S(=O)(=O)c1ccc(F)cc1)C(=O)/C=C/c1ccc(Cl)cc1 | Non-Toxic | 4 µg/mL | 1 µg/mL | 1 µg/mL | 8 µg/mL | 64
19 | COc1ccc(/C=C/C(=O)N(C)Cc2ccccc2N(CCO)S(=O)(=O)c2ccc(C)cc2)cc1 | Non-Toxic | ≥ 256 µg/mL |  |  |  | 
20 | CN(Cc1ccccc1N(CCO)S(=O)(=O)c1cccs1)C(=O)/C=C/c1ccc(Cl)cc1 | Non-Toxic | 256 µg/mL |  |  |  | 
21 | CC(=O)Nc1ccc(/C=C/C(=O)N(C)Cc2ccccc2N(CCO)S(=O)(=O)c2ccc(C)cc2)cc1 | Non-Toxic | ≥ 256 µg/mL |  |  |  | 
22 | CC(=O)Nc1ccc(S(=O)(=O)N(CCO)c2ccccc2CN(C)C/C=C/c2ccc(Cl)cc2)cc1 | Non-Toxic | ≥ 256 µg/mL |  |  |  | 
23 | Cc1ccc(S(=O)(=O)N(CCO)c2ccccc2CN(C)C(=O)c2ccc3cc(Br)ccc3c2)cc1 | Non-Toxic | ≥ 256 µg/mL |  |  |  | 
24 | Cc1ccc(S(=O)(=O)N(CCO)c2ccccc2CN(C)C/C=C/c2ccc(Cl)cc2)cc1 | Non-Toxic | 32 µg/mL |  |  |  | 
25 | C=CCN(C)Cc1ccccc1N(CCO)S(=O)(=O)c1ccc(C)cc1 | Non-Toxic | ≥ 256 µg/mL |  |  |  | 
26 | CN(Cc1ccccc1N(CCO)S(=O)(=O)c1ccc(OC(F)(F)F)cc1)C(=O)/C=C/c1ccc(C(F)(F)F)cc1 | Non-Toxic | 32 µg/mL |  |  |  | 

Reference: ChEMBL document CHEMBL4368884, “Structure-activity relationship of the cinnamamide family of antibiotic potentiators for methicillin-resistant Staphylococcus aureus (MRSA)” (Medchemcomm, 2018)
